We go through nine molecules from publication PMC4831585 (Journal of the American Chemical Society, 2015).

In one experiment the test system is MoaA GG-motif mutants. Briefly: MoaA/MoaC coupled assay / peptide rescue, MoaA GG-motif mutants. The note with it: for increase of Km over wt-MoaA: GG-motif mutants with 500 μM 11-mer peptide vs wt-MoaA. The experiment is classed as biochemical, Staphylococcus aureus.
Experiment [1] deals with T1, wt-MoaA (Staphylococcus aureus, UniProt P69848). Briefly: Abortive SAM cleavage. It is filed as biochemical. Particulars: 5′-dA vs cPMP amounts, triplicate, SD.
Experiment [2] concerns the target T1, wt-MoaA. Briefly: Anaerobic ITC, wt-MoaA. It is filed as binding. The essentials:
(§1)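 His6-tagged S. aureus MoaA (wild type or GG-motif point mutants) was expressed in E. coli, purified and reconstituted anaerobically. […] Run as 29 injections at 24 °C, 307 rpm, with degassed buffer-only control titration.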

The next experiment concerns the target MoaA G339A (Staphylococcus aureus, UniProt P69848, G339A). Briefly: Anaerobic ITC, G339A-MoaA. The experiment is classed as binding. The essentials: as §1
Experiment [3] concerns the target T2, G340A-MoaA (Staphylococcus aureus, UniProt P69848, G340A). Briefly: MoaA/MoaC coupled assay. It is filed as biochemical. The note with it: for activity restoration lower than the 11-mer peptide: G340A-MoaA, peptide 200 μM (Figure 4A).
The target in another experiment is T3, MoaA G340A (Staphylococcus aureus, UniProt P69848, G340A).
T3 sequence (P69848 1-340 G340A): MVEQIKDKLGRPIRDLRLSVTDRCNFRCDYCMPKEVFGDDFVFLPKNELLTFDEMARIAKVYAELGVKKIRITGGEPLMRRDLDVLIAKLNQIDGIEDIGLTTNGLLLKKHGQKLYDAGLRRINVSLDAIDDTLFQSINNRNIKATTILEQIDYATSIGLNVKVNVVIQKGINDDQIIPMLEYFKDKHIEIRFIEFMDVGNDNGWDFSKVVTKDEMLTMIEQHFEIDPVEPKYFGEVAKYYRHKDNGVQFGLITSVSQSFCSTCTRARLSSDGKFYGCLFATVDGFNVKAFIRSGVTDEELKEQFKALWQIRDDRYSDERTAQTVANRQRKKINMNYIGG
Briefly: Anaerobic ITC, G340A-MoaA. It is filed as binding. The essentials: as §1

Experiment [4] concerns the target T2, G340A-MoaA. Briefly: Abortive SAM cleavage. The experiment is classed as biochemical. The note with it: G340A-MoaA with 11-mer wt peptide, 5′-dA vs cPMP amounts; triplicate, SD.
The target in another experiment is R330A/K331A/K332A-MoaA (Staphylococcus aureus, UniProt P69848, K331A/K332A/R330A). Briefly: MoaA/MoaC coupled assay / peptide rescue, R330A/K331A/K332A-MoaA. The experiment is classed as biochemical. Particulars: for activity restoration by peptide: peptide 200 μM (Figure 4A).
Experiment [5] deals with T1, wt-MoaA. The note with it: [3′-D]GTP vs GTP as substrate; wt-MoaA reaction; cited from earlier work.
Another experiment addresses D198A-MoaA (Staphylococcus aureus, UniProt P69848, D198A). The experiment is classed as biochemical. Particulars: without peptide; coupled assay.
[6] abbreviates: with 500 μM 11-mer wt peptide, coupled assay with MoaC, pH 7.6, 25 °C.

Ends that are not written are not given here. Some results are limits rather than exact numbers.

Turning to `Nc1nc2c(ncn2[C@@H]2O[C@H](COP(=O)(O)OP(=O)(O)OP(=O)(O)O)[C@@H](O)[C@H]2O)c(=O)[nH]1` [GTP, Guanosine 5′-triphosphate], in the experiment on MoaA GG-motif mutants, the “increase of Km over wt-MoaA” value is recorded as 2–17 fold. In addition, the results for the “uncoupling (abortive SAM cleavage relative to cPMP formation)” value on wt-MoaA [1] and on G340A-MoaA [4] were 4.1 ± 2.7% and 8.2 ± 4.8%, respectively. The results for the Kd at wt-MoaA [2], on MoaA G339A and at MoaA G340A were 5 ± 3 µM, 0.46 ± 0.01 µM and 5.2 ± 2.3 µM, respectively. In addition, the Km on G340A-MoaA [3] (setting [6]) turned out to be 7.7 ± 3.8 µM. Further, on G340A-MoaA [3] (setting [6]), the kcat came to 0.000783 ± 5e-05 s⁻¹.
With `C[S+](CC[C@H](N)C(=O)[O-])C[C@H]1O[C@@H](n2cnc3c(N)ncnc32)[C@H](O)[C@@H]1O` (stereo partly drawn) [SAM, S-adenosyl-L-methionine], the “increase of Km over wt-MoaA” value in the experiment with MoaA GG-motif mutants was 7–18 fold. Also, the Kd at wt-MoaA [2] is 1.7 ± 0.6 µM; at MoaA G339A it was above 90 µM; at MoaA G340A, above 90 µM. On G340A-MoaA [3] (setting [6]), the Km was found to be 37 ± 14 µM.
As for RKKINMNYIGG [11-mer wt peptide], the Kd at G340A-MoaA [3] (KD (peptide titration, figure legend), Figure 3C, nonlinear fit to the Hill equation, coupled assay) turned out to be 151 µM; at R330A/K331A/K332A-MoaA (Kd (peptide titration, figure legend), Figure 4B, nonlinear fit to Hill equation), 172 µM.
With RKKINMNYIGA, the “restoration of MoaA activity by GG-motif mutated peptide” value in the experiment with MoaA GG-motif mutants (even at 1.0 mM peptide concentration, coupled assay (Figure 3A)) was “did not restore the MoaA activity”.
Turning to NYIGG [5-mer], the “activity restoration lower than the 11-mer peptide” value at G340A-MoaA [3] (coupled assay) turned out to be 100 fold. Besides, the “activity restoration by peptide” value on R330A/K331A/K332A-MoaA is recorded as “No significant activity restoration”.
As for `[2H][C@@]1(O)[C@@H](COP(=O)(O)OP(=O)(O)OP(=O)(O)O)O[C@@H](n2cnc3c(=O)[nH]c(N)nc32)[C@@H]1O` [[3′-D]GTP], the KIE on wt-MoaA [5] was 1.28 ± 0.05. Further, the results for the “uncoupling (abortive SAM cleavage relative to cPMP formation)” value on wt-MoaA [1] and on G340A-MoaA [4] were 5.5 ± 3.0% and 25 ± 6.7%, respectively.
For INMNYIGG [8-mer], the “activity restoration lower than the 11-mer peptide” value on G340A-MoaA [3] (coupled assay) amounted to 10 fold. Besides, the “activity restoration by peptide” value on R330A/K331A/K332A-MoaA is on record as “No significant activity restoration”.

B1: D198A-MoaA: S. aureus MoaA variant with D198A mutation in Loop 14 (protein)
chain: MVEQIKDKLGRPIRDLRLSVTDRCNFRCDYCMPKEVFGDDFVFLPKNELLTFDEMARIAKVYAELGVKKIRITGGEPLMRRDLDVLIAKLNQIDGIEDIGLTTNGLLLKKHGQKLYDAGLRRINVSLDAIDDTLFQSINNRNIKATTILEQIDYATSIGLNVKVNVVIQKGINDDQIIPMLEYFKDKHIEIRFIEFMAVGNDNGWDFSKVVTKDEMLTMIEQHFEIDPVEPKYFGEVAKYYRHKDNGVQFGLITSVSQSFCSTCTRARLSSDGKFYGCLFATVDGFNVKAFIRSGVTDEELKEQFKALWQIRDDRYSDERTAQTVANRQRKKINMNYIGG
Turning to B1, the “activity of mutant relative to wt-MoaA” value in the experiment with D198A-MoaA was 8 % the activity of wt-MoaA.

B2: R330A/K331A/K332A-MoaA (protein)
chain: MVEQIKDKLGRPIRDLRLSVTDRCNFRCDYCMPKEVFGDDFVFLPKNELLTFDEMARIAKVYAELGVKKIRITGGEPLMRRDLDVLIAKLNQIDGIEDIGLTTNGLLLKKHGQKLYDAGLRRINVSLDAIDDTLFQSINNRNIKATTILEQIDYATSIGLNVKVNVVIQKGINDDQIIPMLEYFKDKHIEIRFIEFMDVGNDNGWDFSKVVTKDEMLTMIEQHFEIDPVEPKYFGEVAKYYRHKDNGVQFGLITSVSQSFCSTCTRARLSSDGKFYGCLFATVDGFNVKAFIRSGVTDEELKEQFKALWQIRDDRYSDERTAQTVANRQAAAINMNYIGG
Take B2: the “activity of mutant relative to wt-MoaA” value in the experiment with R330A/K331A/K332A-MoaA (without peptide) is given as 8 % the activity of wt-MoaA.
